Results as given in ChEMBL document CHEMBL3797168 (J Med Chem, 2016).
Active and inactive are the calls of the source.

Tests used:
[1] = biological target: T1, Adenosine receptor A3 (Mus musculus, UniProt Q61618); assay: Displacement of [125I]N6-(4-amino-3-iodobenzyl)adenosine-5'-Nmethyluronamide from mouse adenosine A3 receptor expressed in HEK293 cell membranes incubated for 60 mins by liquid scintillation counting analysis
T1 sequence (Q61618 whole entry): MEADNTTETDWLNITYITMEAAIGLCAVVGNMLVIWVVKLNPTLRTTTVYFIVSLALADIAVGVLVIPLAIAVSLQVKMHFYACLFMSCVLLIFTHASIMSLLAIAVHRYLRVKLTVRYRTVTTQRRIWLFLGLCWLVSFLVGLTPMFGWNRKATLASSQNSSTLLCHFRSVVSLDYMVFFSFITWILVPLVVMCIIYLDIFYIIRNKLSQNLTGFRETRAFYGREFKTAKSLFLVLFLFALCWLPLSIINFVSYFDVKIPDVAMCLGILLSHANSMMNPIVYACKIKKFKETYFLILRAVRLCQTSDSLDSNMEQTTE

[2] = test system: Mus musculus; assay: Antineuropathic pain activity in mouse chronic constriction injury model assessed as protection against mechanoallodynia at 3 micromol/kg administered as oral gavage on day 7; assay type: functional, organism-based
Outline: (§1)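 Mice underwent sciatic nerve ligation (Bennett method). On day 7, at peak pain, they were dosed by oral gavage at 3 µmol/kg, n=3. Vehicle was 10% DMSO in 0.5% methylcellulose, diluted from a 5 mM DMSO stock. Ipsilateral hind paw withdrawal threshold (g) was followed over time. Experimenters were blinded.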

[3] = biological target: Adenosine receptor A2a (Homo sapiens) (UniProt P29274); assay: Displacement of [3H]2-[p-(2-carboxyethyl)phenyl-ethylamino]-5'-N-ethylcarboxamido-adenosine from human adenosine A2A receptor expressed in HEK293 cell membranes at 10 uM incubated for 60 mins by liquid scintillation counting analysis
Sequence of Adenosine receptor A2a (Homo sapiens) (P29274 whole entry): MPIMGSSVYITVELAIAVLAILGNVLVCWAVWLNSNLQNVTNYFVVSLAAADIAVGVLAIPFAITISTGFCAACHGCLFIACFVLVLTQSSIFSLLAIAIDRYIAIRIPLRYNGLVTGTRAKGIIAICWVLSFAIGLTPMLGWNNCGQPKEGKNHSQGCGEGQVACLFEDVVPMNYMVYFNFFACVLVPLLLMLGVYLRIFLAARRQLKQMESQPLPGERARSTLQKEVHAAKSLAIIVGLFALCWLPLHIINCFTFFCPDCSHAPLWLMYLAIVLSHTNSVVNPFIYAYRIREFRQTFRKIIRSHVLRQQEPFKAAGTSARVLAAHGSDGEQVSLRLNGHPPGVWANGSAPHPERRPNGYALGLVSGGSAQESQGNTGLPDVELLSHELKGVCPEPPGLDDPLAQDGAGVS

[4] = biological target: T2, Adenosine receptor A3 (Homo sapiens, UniProt P0DMS8); assay: Displacement of [125I]N6-(4-amino-3-iodobenzyl)adenosine-5'-N-methyl-uronamide from human adenosine A3 receptor expressed in CHO cell membranes incubated for 60 mins by liquid scintillation counting analysis
T2 sequence (P0DMS8 whole entry): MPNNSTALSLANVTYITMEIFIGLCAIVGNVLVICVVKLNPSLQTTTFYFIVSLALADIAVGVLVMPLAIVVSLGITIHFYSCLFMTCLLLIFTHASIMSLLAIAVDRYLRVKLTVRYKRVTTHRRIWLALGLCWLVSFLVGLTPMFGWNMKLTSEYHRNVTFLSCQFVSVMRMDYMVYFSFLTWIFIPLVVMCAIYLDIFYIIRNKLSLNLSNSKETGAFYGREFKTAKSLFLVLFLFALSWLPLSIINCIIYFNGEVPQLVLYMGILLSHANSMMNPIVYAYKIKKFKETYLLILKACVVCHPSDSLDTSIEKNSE

[5] = biological target: T1, Adenosine receptor A3; assay: Agonist activity at mouse adenosine A3 receptor expressed in HEK293 cell membranes assessed as inhibition of forskolin-stimulated cAMP accumulation preincubated for 30 mins followed by forsolkin addition measured after 15 mins by immunoassay; assay type: functional, cell-based
[6] = biological target: T3, Adenosine receptor A1 (Homo sapiens) (UniProt P30542); assay: Displacement of [3H]N6-R-phenylisopropyladenosine from human adenosine A1 receptor expressed in CHO cell membranes at 10 uM incubated for 60 mins by liquid scintillation counting analysis
T3 sequence (whole entry): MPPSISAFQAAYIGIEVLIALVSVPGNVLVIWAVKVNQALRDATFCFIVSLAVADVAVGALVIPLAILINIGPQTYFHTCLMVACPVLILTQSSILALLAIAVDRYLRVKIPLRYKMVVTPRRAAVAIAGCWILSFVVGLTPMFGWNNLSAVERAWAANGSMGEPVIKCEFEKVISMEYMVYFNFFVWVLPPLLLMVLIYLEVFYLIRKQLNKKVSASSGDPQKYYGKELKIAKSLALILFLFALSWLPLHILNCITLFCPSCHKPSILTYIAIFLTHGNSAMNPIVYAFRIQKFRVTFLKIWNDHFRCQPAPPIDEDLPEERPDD

[7] = test system: Mus musculus; assay: Antineuropathic pain activity in mouse chronic constriction injury model assessed as time duration showing protection against mechanoallodynia at 3 micromol/kg administered as oral gavage on day 7; assay type: functional; outline: as §1
[8] = biological target: T2, Adenosine receptor A3; assay: Agonist activity at recombinant human adenosine A3 receptor expressed in CHO cells assessed as inhibition of forskolin-stimulated cAMP accumulation preincubated for 30 mins followed by forsolkin addition measured after 15 mins by immunoassay; assay type: cell-based
[9] = biological target: Sodium-dependent dopamine transporter (Homo sapiens) (UniProt Q01959); assay: Increase in [3H]methyl (1R,2S,3S)-3-(4-fluorophenyl)-8-methyl-8-azabicyclo[3.2.1]octane-2-carboxylate binding to recombinant human DAT expressed in HEK293 cells at 10 uM by PDSP assay; assay type: cell-based
Sequence of Sodium-dependent dopamine transporter (Homo sapiens) (Q01959 whole entry): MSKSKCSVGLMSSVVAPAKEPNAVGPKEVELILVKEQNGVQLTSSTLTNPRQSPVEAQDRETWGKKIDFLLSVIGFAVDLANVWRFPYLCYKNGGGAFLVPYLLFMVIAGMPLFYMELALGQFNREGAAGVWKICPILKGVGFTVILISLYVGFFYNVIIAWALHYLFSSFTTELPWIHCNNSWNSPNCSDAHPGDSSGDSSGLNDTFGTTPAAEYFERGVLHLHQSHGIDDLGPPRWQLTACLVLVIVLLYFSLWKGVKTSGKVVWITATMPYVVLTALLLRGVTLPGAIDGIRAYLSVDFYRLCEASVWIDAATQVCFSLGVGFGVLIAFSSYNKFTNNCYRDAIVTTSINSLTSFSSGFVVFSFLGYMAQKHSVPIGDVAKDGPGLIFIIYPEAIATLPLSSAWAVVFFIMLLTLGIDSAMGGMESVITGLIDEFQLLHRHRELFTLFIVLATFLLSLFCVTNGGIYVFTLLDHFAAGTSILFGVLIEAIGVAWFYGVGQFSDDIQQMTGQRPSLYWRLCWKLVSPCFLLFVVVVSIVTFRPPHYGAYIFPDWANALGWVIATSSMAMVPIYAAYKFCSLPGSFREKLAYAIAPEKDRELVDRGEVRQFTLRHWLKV

[10] = biological target: T4, Adenosine receptor A1 (Homo sapiens, UniProt P30542); assay: Displacement of [3H]N6-R-phenylisopropyladenosine from human adenosine A1 receptor expressed in CHO cell membranes incubated for 60 mins by liquid scintillation counting analysis
T4 sequence (P30542 whole entry): T3 sequence (whole entry)

[11] = test system: Mus musculus; assay: Antineuropathic pain activity in mouse chronic constriction injury model assessed as protection against mechanoallodynia at 3 micromol/kg administered as oral gavage on day 7 measured at 3 hrs; assay type: functional; outline: as §1
[12] = test system: Mus musculus; assay: Antineuropathic pain activity in mouse chronic constriction injury model assessed as protection against mechanoallodynia at 3 micromol/kg administered as oral gavage on day 7 measured at 1 hr; assay type: functional; outline: as §1
[13] = biological target: Delta-type opioid receptor (Homo sapiens, UniProt P41143)
Sequence of Delta-type opioid receptor (P41143 whole entry): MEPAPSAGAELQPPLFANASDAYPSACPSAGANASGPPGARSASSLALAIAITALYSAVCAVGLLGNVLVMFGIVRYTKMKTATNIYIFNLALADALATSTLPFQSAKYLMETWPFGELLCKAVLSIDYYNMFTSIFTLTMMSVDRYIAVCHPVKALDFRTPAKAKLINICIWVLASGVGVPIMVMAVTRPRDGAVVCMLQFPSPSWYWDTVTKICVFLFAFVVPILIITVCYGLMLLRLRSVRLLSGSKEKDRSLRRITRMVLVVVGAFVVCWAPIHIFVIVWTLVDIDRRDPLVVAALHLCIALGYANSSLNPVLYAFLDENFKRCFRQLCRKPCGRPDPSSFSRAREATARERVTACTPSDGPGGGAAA

Compound	inhibition [3]	Ki [4]	inhibition [6]	other results
CNC(=O)[C@@]12C[C@@H]1[C@@H](n1cnc3c(/C=C(\O)c4ccccc4)nc(C#Cc4ccccc4)nc31)[C@H](O)[C@@H]2O	16%	0.0785 µM	16%	Ki [1]: 0.136 µM; Activity [2]: Active; EC50 [5]: 0.00486 µM
CNC(=O)[C@@]12C[C@@H]1[C@@H](n1cnc3cnc(NC)nc31)[C@H](O)[C@@H]2O	< 10%	0.604 µM	17%	
CNC(=O)[C@@]12C[C@@H]1[C@@H](n1cnc3c(/C=C(\O)c4ccc(C(C)(C)C)cc4)nc(C#Cc4ccc(C(C)(C)C)cc4)nc31)[C@H](O)[C@@H]2O	19%	0.0943 µM	24%	
CNC(=O)[C@@]12C[C@@H]1[C@@H](n1cnc3cnc(C#Cc4ccc(F)c(F)c4)nc31)[C@H](O)[C@@H]2O	12%	0.124 µM	17%	
CNC(=O)[C@@]12C[C@@H]1[C@@H](n1cnc3c(NCc4cccc(Cl)c4)nc(C#Cc4ccc(F)c(F)c4)nc31)[C@H](O)[C@@H]2O				Activity [11]: 23.7%; Activity [12]: 100%
CNC(=O)[C@@]12C[C@@H]1[C@@H](n1cnc3cnc(/C=C(\O)c4cnccn4)nc31)[C@H](O)[C@@H]2O	20%	1.48 µM	14%	
CNC(=O)[C@@]12C[C@@H]1[C@@H](n1cnc3c(NC)nc(C#Cc4ccccc4)nc31)[C@H](O)[C@@H]2O				Activity [2]: Active
CNC(=O)[C@@]12C[C@@H]1[C@@H](n1cnc3c(/C=C(\O)c4ccccc4Cl)nc(C#Cc4ccccc4Cl)nc31)[C@H](O)[C@@H]2O	21%	0.515 µM	28%	
CNC(=O)[C@@]12C[C@@H]1[C@@H](n1cnc3c(/C=C(\O)c4ccccc4)nc(Cl)nc31)[C@H](O)[C@@H]2O	24%	1.14 µM	30%	

Further lines, with some results ahead:

inhibition [3]	Ki [4]	inhibition [6]	Compound	other results
18%	0.06 µM	< 10%	CNC(=O)[C@@]12C[C@@H]1[C@@H](n1cnc3cnc(C#Cc4ccc(Cl)s4)nc31)[C@H](O)[C@@H]2O	Ki [1]: 0.396 µM; Time [7]: 5 h; EC50 [8]: 0.0269 µM
34%		15%	CNC(=O)[C@@]12C[C@@H]1[C@@H](n1cnc3c(C)nc(C#Cc4ccccc4)nc31)[C@H](O)[C@@H]2O	Activity [2]: Active; Activity [9]: 200%
14%	0.0985 µM		CNC(=O)[C@@]12C[C@@H]1[C@@H](n1cnc3c(C)nc(C#Cc4ccc(F)c(F)c4)nc31)[C@H](O)[C@@H]2O	Ki [10]: 5.43 µM
15%		16%	CNC(=O)[C@@]12C[C@@H]1[C@@H](n1cnc3c(C)nc(C#Cc4ccc(C(C)(C)C)cc4)nc31)[C@H](O)[C@@H]2O	
27%			CNC(=O)[C@@]12C[C@@H]1[C@@H](n1cnc3c(OC)nc(C#Cc4ccc(Cl)s4)nc31)[C@H](O)[C@@H]2O	Ki [10]: 0.796 µM
17%		15%	CNC(=O)[C@@]12C[C@@H]1[C@@H](n1cnc3c(C)nc(C#Cc4cnccn4)nc31)[C@H](O)[C@@H]2O	
12%	0.0422 µM	< 10%	CNC(=O)[C@@]12C[C@@H]1[C@@H](n1cnc3c(C)nc(C#Cc4ccc(Cl)s4)nc31)[C@H](O)[C@@H]2O	Ki [1]: 0.722 µM; Activity [2]: Active; Ki [13]: 5.8 µM; EC50 [8]: 0.0125 µM
